Experimental data: ChEMBL document CHEMBL1135184, “2,4-Disubstituted pyrroles: synthesis, traceless linking and pharmacological investigations leading to the dopamine D4 receptor partial agonist FAUC 356” (Bioorg Med Chem Lett, 2002)

How the values were obtained:
D(1A) dopamine receptor = D(1A) dopamine receptor (Bos taurus, UniProt Q95136); assay: Ability to displace [3H]SCH-23,390 radioligand from bovine Dopamine receptor D1
D(2) dopamine receptor [1] = target: T1, D(2) dopamine receptor (Homo sapiens, UniProt P14416); assay: Ability to displace […] radioligand from cloned human Dopamine receptor D2 in CHO cells; format: cell-based
T1 sequence (P14416 whole entry): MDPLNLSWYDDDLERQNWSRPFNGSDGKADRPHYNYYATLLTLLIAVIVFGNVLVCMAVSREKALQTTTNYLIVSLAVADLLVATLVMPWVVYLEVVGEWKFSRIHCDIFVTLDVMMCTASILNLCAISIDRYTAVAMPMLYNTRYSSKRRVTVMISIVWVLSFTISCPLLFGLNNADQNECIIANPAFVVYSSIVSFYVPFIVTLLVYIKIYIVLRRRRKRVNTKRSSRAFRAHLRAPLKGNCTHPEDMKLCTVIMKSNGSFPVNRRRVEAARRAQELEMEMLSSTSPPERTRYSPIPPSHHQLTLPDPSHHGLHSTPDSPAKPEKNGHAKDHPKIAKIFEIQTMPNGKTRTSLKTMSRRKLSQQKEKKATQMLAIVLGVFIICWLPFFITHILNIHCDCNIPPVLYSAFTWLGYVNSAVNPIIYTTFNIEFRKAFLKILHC

D(3) dopamine receptor = D(3) dopamine receptor (Homo sapiens, UniProt P35462); assay: Ability to displace [3H]spiperone radioligand from cloned human Dopamine receptor D3 in CHO cells; format: cell-based
Sequence of D(3) dopamine receptor (P35462 whole entry): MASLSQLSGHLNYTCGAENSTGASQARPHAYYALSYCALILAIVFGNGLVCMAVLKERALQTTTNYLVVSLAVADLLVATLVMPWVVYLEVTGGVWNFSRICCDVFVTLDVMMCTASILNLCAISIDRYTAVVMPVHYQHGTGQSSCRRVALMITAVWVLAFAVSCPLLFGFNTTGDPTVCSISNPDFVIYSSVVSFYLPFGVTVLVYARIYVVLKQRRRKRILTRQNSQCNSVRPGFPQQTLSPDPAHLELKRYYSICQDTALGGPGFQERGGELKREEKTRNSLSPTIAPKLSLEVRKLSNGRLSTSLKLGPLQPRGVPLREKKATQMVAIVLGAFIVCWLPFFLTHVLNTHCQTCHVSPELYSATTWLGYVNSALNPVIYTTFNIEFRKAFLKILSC
Method in brief: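 Human D3 receptor stably expressed in CHO cells, membranes labelled with [3H]spiperone in a competition format.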

D(2) dopamine receptor [2] = target: T1, D(2) dopamine receptor; assay: Ability to displace [3H]spiperone radioligand from cloned human Dopamine receptor D2 in CHO cells; format: cell-based
D(4) dopamine receptor [3] = target: T2, D(4) dopamine receptor (Homo sapiens, UniProt P21917); assay: Ability to displace [3H]spiperone radioligand from cloned human Dopamine receptor D4 in CHO cells; format: cell-based
T2 sequence (P21917 whole entry): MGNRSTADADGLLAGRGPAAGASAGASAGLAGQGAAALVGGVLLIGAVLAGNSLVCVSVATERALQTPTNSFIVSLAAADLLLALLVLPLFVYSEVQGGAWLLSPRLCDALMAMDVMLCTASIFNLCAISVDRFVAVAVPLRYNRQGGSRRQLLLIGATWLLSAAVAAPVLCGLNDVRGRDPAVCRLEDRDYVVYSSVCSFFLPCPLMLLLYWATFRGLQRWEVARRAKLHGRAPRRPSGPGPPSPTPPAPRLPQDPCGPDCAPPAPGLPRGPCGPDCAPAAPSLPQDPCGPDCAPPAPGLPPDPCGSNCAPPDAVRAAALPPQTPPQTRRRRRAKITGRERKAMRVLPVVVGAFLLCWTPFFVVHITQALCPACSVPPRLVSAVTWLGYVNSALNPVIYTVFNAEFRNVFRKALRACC

D(4) dopamine receptor [4] = target: T2, D(4) dopamine receptor; assay: Effective concentration of compound required against human Dopamine D4.2 receptor; format: functional
[5] = target: 5-hydroxytryptamine receptor 2A (Sus scrofa, UniProt P50129); assay: Ability to displace [3H]-Ketanserin radioligand from porcine 5-hydroxytryptamine 2A receptor
Sequence of 5-hydroxytryptamine receptor 2A (P50129 whole entry): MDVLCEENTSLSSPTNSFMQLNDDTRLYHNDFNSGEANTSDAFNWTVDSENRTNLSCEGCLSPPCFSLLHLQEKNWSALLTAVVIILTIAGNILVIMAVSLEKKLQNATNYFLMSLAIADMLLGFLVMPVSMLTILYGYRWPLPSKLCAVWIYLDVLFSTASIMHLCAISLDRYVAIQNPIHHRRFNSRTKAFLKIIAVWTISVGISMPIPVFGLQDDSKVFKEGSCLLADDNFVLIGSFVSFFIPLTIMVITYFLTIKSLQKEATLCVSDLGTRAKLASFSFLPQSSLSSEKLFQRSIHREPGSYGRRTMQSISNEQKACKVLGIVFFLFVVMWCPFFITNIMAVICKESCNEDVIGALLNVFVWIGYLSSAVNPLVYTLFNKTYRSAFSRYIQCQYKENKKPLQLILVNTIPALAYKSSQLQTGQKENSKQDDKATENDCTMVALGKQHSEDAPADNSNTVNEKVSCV

[6] = target: T3, D(4) dopamine receptor (Homo sapiens) (UniProt P21917)
T3 sequence (whole entry): T2 sequence (P21917 whole entry)

Sequence of D(1A) dopamine receptor (Q95136 whole entry): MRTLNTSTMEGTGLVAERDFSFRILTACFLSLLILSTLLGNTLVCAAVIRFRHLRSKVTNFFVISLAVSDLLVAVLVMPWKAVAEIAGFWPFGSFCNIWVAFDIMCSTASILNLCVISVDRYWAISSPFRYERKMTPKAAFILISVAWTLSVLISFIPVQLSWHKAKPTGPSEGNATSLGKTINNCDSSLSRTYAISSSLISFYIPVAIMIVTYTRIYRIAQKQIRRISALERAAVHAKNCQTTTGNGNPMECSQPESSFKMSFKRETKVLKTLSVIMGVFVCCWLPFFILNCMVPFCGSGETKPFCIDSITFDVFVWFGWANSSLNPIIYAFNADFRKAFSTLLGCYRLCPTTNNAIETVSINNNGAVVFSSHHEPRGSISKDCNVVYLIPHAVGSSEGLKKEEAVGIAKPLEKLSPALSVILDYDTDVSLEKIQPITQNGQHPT

c1ccc(N2CCN(Cc3ccc[nH]3)CC2)cc1
Ki (D(1A) dopamine receptor): 5400 nM
Ki (D(2) dopamine receptor [1]): 3100 nM
Ki (D(3) dopamine receptor): 570 nM
Ki (D(2) dopamine receptor [2]): 3000 nM
Ki (D(4) dopamine receptor [3]): 100 nM

N#Cc1c[nH]c(CN2CCN(c3ccccc3)CC2)c1
Ki (D(1A) dopamine receptor): 4600 nM
EC50 (D(4) dopamine receptor [4]): 5.6 nM
Ki (D(2) dopamine receptor [1]): 3700 nM
Ki (D(3) dopamine receptor): 1800 nM
Ki [5]: 610 nM
Ki (D(2) dopamine receptor [2]): 8000 nM
Ki (D(4) dopamine receptor [3]): 21 nM

N#Cc1cc(CN2CCN(c3ccccc3)CC2)c[nH]1
EC50 [6]: 7.8 nM
Ki (D(1A) dopamine receptor): 1200 nM
Ki (D(2) dopamine receptor [1]): 2400 nM
Ki (D(3) dopamine receptor): 720 nM
Ki [5]: 450 nM
Ki (D(2) dopamine receptor [2]): 3400 nM
Ki (D(4) dopamine receptor [3]): 18 nM

C#Cc1c[nH]c(CN2CCN(c3ccccc3)CC2)c1
Ki (D(1A) dopamine receptor): 2000 nM
EC50 (D(4) dopamine receptor [4]): 1.9 nM
Ki (D(2) dopamine receptor [1]): 770 nM
Ki (D(3) dopamine receptor): 850 nM
Ki [5]: 380 nM
Ki (D(2) dopamine receptor [2]): 580 nM
Ki (D(4) dopamine receptor [3]): 5.9 nM

c1ccc(-c2c[nH]c(CN3CCN(c4ccccc4)CC3)c2)cc1
Ki (D(1A) dopamine receptor): 2100 nM
EC50 (D(4) dopamine receptor [4]): 6.8 nM
Ki (D(2) dopamine receptor [1]): 230 nM
Ki (D(3) dopamine receptor): 540 nM
Ki [5]: 1300 nM
Ki (D(2) dopamine receptor [2]): 170 nM
Ki (D(4) dopamine receptor [3]): 12 nM

C(#Cc1c[nH]c(CN2CCN(c3ccccc3)CC2)c1)c1ccccc1
Ki (D(1A) dopamine receptor): 2700 nM
Ki (D(2) dopamine receptor [1]): 760 nM
Ki (D(3) dopamine receptor): 670 nM
Ki (D(2) dopamine receptor [2]): 550 nM
Ki (D(4) dopamine receptor [3]): 83 nM
